Most compounds without a hit are left out; they make up all but 3.5% or so of the library.
FXIa inh 1536 – human FXIa protease inhibitors, primary screen, biochemical, 1536-well | Coagulation factor XI (Homo sapiens), P03951 | purified FXIa, Boc-Glu-Ala-Arg-AMC fluorogenic substrate | inhibition, % at 5 µM | 220,000 tested, 0.14% active | AID 798, 2007;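 active means inhibition of at least 40%; inactive means inhibition below 40%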;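 further: fluorescence of freed AMC excited at 355 nm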
STAT3 act – IL-6 driven STAT3 reporter potentiators, primary screen, U3A cells, luciferase, luminescence, MLSCN library | activation (% of control), % at 5.6 µM | IL-6 STAT3-luciferase reporter; 100% = signal with IL-6 EC80 alone | 190,000 tested, 0.91% active | AID 871, 2007;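 active means activation above the screen-wide mean of compound activation plus 3 SD, cut at about 130% in these data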
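Material: human STAT1-deficient U3A cells with stable STAT3-luciferase reporter / Probe or stimulus: IL-6 stimulus at 33 ng/mL final / Schedule: 1 h compound pre-exposure, 6 h IL-6 stimulation, 37 °C / Technique: luminescence / Read-out basis: percent of IL-6-only median luminescence / Control set: IL-6-only high control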
AHR activator – AHR activators, primary screen, cell-based, luminescence, luciferase reporter, human; Aryl hydrocarbon receptor (Homo sapiens), P35869; AHR-responsive luciferase reporter cells; activation, % at 5 µM; 320,000 tested, 2.5% active; in the data active means activation above about 47%
Target sequence (P35869 whole entry, looked up): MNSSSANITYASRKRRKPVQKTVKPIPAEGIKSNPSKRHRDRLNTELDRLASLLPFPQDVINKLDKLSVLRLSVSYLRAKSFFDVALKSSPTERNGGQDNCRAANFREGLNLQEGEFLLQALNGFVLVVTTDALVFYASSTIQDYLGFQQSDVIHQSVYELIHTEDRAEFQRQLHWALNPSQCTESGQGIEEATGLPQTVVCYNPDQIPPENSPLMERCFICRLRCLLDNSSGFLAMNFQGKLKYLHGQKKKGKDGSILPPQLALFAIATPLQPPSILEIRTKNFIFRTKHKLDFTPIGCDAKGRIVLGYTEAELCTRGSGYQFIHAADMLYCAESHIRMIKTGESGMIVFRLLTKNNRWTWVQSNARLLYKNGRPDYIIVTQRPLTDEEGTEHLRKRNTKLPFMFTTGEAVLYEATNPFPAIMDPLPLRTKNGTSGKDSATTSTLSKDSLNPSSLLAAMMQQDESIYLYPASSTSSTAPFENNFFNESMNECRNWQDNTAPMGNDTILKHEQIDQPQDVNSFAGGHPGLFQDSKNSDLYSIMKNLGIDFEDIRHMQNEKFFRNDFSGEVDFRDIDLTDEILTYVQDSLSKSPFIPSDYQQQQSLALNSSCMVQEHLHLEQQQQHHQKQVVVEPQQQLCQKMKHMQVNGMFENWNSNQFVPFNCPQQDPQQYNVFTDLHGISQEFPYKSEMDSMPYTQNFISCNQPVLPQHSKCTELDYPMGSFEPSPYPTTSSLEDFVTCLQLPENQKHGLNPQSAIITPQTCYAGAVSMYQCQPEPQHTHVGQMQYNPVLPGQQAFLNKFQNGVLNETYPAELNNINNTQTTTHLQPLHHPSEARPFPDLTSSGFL
FXIIa inh – human FXIIa protease inhibitors, primary screen, biochemical, 1536-well; 220,000 tested, 0.3% active; purified FXIIa, Boc-QGR-AMC fluorogenic substrate, 2 h; Coagulation factor XII (Homo sapiens), P00748; AID 800, 2007; inhibition, % at 5 µM; in the data active means inhibition above about 40%
hK5 inh – human KLK5 protease inhibitors, primary screen, biochemical, 1536-well | Kallikrein-5 (Homo sapiens), Q9Y337 | recombinant hK5, fluorogenic AMC substrate cleavage | inhibition, % at 5 µM | 210,000 tested, 0.59% active | AID 873, 2007;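 active means inhibition of 40% or more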
thrombin 1536 – human alpha-thrombin inhibitors, primary screen, counter-screen for coagulation protease inhibitor project, biochemical, 1536-well, fluorogenic AMC substrate | Prothrombin (Homo sapiens), P00734 | Boc-VPR-AMC fluorogenic substrate cleavage | inhibition, % at 5 µM | 220,000 tested, 0.26% active | AID 1046, 2008;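 active means inhibition at or above 40%; inactive means inhibition below 40%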
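Material: human alpha-thrombin protein; Also added: Boc-VPR-AMC substrate, 15 µM final; Timing: enzyme reaction carried out at room temperature; Signal: fluorescence, ex 355 nm, em 460 nm; Measure: % inhibition of thrombin; Controls: enzyme without compound as high, wells lacking enzyme as low.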
Numbers stand for hits; 0 = inactive; - = not tested or not shown.

SMILES | FXIa inh 1536 | STAT3 act | AHR activator | FXIIa inh | hK5 inh | thrombin 1536
Cc1onc(-c2ccccc2Cl)c1C(=O)OCC(=O)Nc1ccc2c(c1)OCO2 | 0 | 0 | 55.8 | 0 | 0 | 0
COc1cc(C(=O)O/N=C2/C=CC(=O)C(C)=C2C)cc(OC)c1OC | 0 | 0 | - | 0 | 0 | 0
COc1ccccc1NC(=O)c1oc2ccccc2c1NC(=O)c1ccco1 | 0 | 0 | 0 | 0 | 0 | 0
COC(=O)c1ccccc1S(=O)(=O)N(Cc1cc2cc3c(cc2[nH]c1=O)OCO3)C1CCCCC1 | 0 | 0 | 63 | 0 | 0 | 0
CC(C)c1ccc(O)c(N)c1 | 0 | 0 | 0 | 0 | 0 | 0
Cc1ccc(S(=O)(=O)NCC(=O)NCCc2c[nH]c3ccccc23)cc1C | - | - | 0 | - | - | -
COc1ccc(C2=NC(=O)/C(=C\c3cc(OC)c(OC)c(OC)c3)O2)cc1 | 0 | 0 | 0 | 0 | 0 | 0
Cc1ccc2cc(CN(C(=O)c3cccs3)c3ccccc3)c(=O)[nH]c2c1 | 0 | - | 0 | 73.6 | 62.0 | 0
Cc1cc(Br)ccc1NC(=O)CNC(=O)CNc1cccc([N+](=O)[O-])c1 | - | - | 0 | - | - | -
CCOC(=O)Cc1csc(NC(=O)/C=C/c2ccc(Cl)cc2)n1 | 0 | - | 0 | 0 | 0 | 0
COc1ccc(NC(=O)c2csc3c2CCCCC3)c(OC)c1 | 0 | 0 | 0 | 0 | 0 | 0
O=C(COc1ccc(Cl)cc1Cl)Nc1nc2n(n1)C(c1ccccc1)CC(=O)N2 (stereo unspecified) | 0 | 0 | 0 | 0 | 58 | 0
O=c1cc(-c2ccccc2)nc2nc(-c3ccccc3)[nH]n12 | 0 | 158.5 | 73.7 | 0 | 0 | 0
CCC(=O)n1nc(-c2ccccc2)nc1NCc1ccccc1 | 0 | 0 | 0 | 0 | 0 | -
Cn1nccc1C(=O)N1CCOCC1 | - | - | 0 | - | - | -
Cc1ccc(-c2csc(=Nc3cccnc3)n2CCCn2ccnc2)cc1C | 0 | 0 | 0 | 0 | 0 | 0
O=C(Cc1nnc(NC(=O)c2ccccc2)s1)N/N=C\c1ccc(O)c(O)c1 | - | - | 56 | - | - | -
Cc1ccc(C(CC(=O)NCCCN(C)C)c2ccc(OC(C)C)cc2)cc1 (stereo unspecified) | 0 | - | 0 | 63.1 | 0 | 0
COc1cc(-c2noc(C)c2C(=O)NCCCN2CCOCC2)cc(OC)c1OC | - | - | 0 | - | - | -
S=c1[nH]nc(-c2ccccc2)n1/N=C/c1ccc(-c2ccccc2Cl)o1 | 0 | 0 | 53 | 0 | 0 | 0
CCOC(=O)N1CCN(C(=O)CSCC(=O)Nc2nc(-c3ccc(Cl)s3)cs2)CC1 | 0 | 0 | 0 | 0 | 0 | 50
CCCOc1ccc(CN(CCC#N)C(=S)NC(=O)c2ccccc2)cc1 | 0 | 0 | 0 | 0 | 0 | 0
CC(C)(C)c1ccc(O)c(N)c1 | 0 | 0 | 48.0 | 0 | 0 | 0
Cc1cc(N2CCN(S(=O)(=O)c3ccccc3)CC2)nc2c(C)cccc12 | - | - | 68.0 | - | - | -
O=C(c1ccccc1)N1CCN(c2ccc([N+](=O)[O-])cc2-n2cccc2)CC1 | 0 | - | 0 | 0 | 0 | 0
SMILES | FXIa inh 1536 | STAT3 act | AHR activator | FXIIa inh | hK5 inh | thrombin 1536
CCCN(C(=O)c1cnccn1)c1c(N)n(Cc2ccccc2)c(=O)[nH]c1=O | - | - | 0 | - | - | -
N#CCCCSc1ncccc1-c1nc2ccccc2[nH]1 | 0 | 0 | 0 | 0 | 0 | 0
Cc1cc(N2C(=O)CC(Cc3ccc(Cl)cc3)C2=O)no1 (stereo unspecified) | 0 | 0 | 0 | 0 | 40 | 0
CCN1N=C(c2ccccc2)Cn2c1nc1ccccc12 | 0 | 0 | 67.2 | 0 | 0 | 0
Cc1cc(/C=C2\SC(N)=NC2=O)c(C)n1-c1ccc(F)cc1 | 0 | 0 | 0 | 0 | 0 | 0
O=C(NCCNc1ccc([N+](=O)[O-])cc1C(F)(F)F)c1ccccc1F | 0 | 0 | 59 | 0 | 0 | 0
Cc1ccc(C(=O)NCCNc2ccc([N+](=O)[O-])cc2C(F)(F)F)cc1 | 0 | 0 | 0 | 0 | 0 | 0
S=c1[nH]c(-c2ccccc2)cn1/N=C/c1ccc(Br)cc1 | 0 | 0 | 53.8 | 0 | 0 | 0
N#Cc1ccccc1NC(=O)CNc1ccc(Cl)c(C(F)(F)F)c1 | 0 | 0 | 65.0 | 0 | 0 | 0
CC1=NN(c2ccccc2)C(=O)C1N=Nc1ccc(N)cc1 (stereo unspecified) | 0 | 0 | 49.5 | 0 | 0 | 0
C=CCn1c(SCC(=O)NCCc2ccccc2)nc2c([nH]c3ccccc32)c1=O | - | - | 60 | - | - | -
CN1CCN(C(=S)c2cn(CCOc3ccccc3)c3ccccc23)CC1 | 0 | 0 | 0 | 0 | 0 | 0
CCOC(=O)CC(=O)CSc1nc2ccc(OC)cc2cc1C | 0 | 0 | 0 | 0 | 0 | 0
COc1ccc(N=NC2C(=O)N(c3ccccc3)N=C2C)cc1 (stereo unspecified) | - | - | 51.4 | - | - | -
CCOc1ccccc1-c1nc(-c2cccc(Br)c2)no1 | 0 | 0 | 64.0 | 0 | 0 | 0
CCC1CCCCN1C(=O)COc1ccc2c(c1)OCO2 (stereo unspecified) | - | - | 48.4 | - | - | -
Cc1cc(C)c(C)c(N=Nc2nc3ccccc3n2C)c1C | 0 | 0 | 0 | 0 | 0 | 0
O=C(N/N=C/c1cccs1)c1ccc(-n2cccc2)cc1 | 0 | 0 | 0 | 0 | 0 | 0
O=C(Nc1nccs1)c1ccccc1Br | - | - | 0 | - | - | -
O=c1[nH]c2ccccc2cc1-c1noc(-c2cccnc2)n1 | 0 | 0 | 73 | 0 | 0 | 0
COc1ccc(Nc2nc(N)nc(C(F)(F)F)n2)c(OC)c1 | 0 | 0 | 76.0 | 0 | 0 | 0
CC(C)Cc1cc(C(=O)NCCN2CCOCC2)no1 | 0 | 0 | 0 | 0 | 44.2 | 0
CCOc1ccc(CC(=O)Nc2c3c(nn2C(C)(C)C)CS(=O)(=O)C3)cc1 | - | - | 0 | - | - | -
Cc1ccccc1Nc1nc(NCc2ccco2)c2ccccc2n1 | 0 | 0 | 0 | 0 | 0 | 0
Cc1ccc(-c2nc3[nH]c(=O)cc(NC(=O)c4cccs4)n3n2)cc1 | 0 | - | 0 | 0 | 0 | 0
SMILES | FXIa inh 1536 | STAT3 act | AHR activator | FXIIa inh | hK5 inh | thrombin 1536
O=c1[nH]nc(Cc2ccccc2)c2ccccc12 | 0 | 0 | 0 | 0 | 0 | 0
Cc1ccc(N=c2c([N+](=O)[O-])nn(-c3ccccc3)n2O)c(C)c1 | 0 | 0 | 0 | 0 | 0 | 0
Cc1cc2[nH]c3c(c[n+](C)c4ccccc34)c2cc1C | 0 | 150.8 | 0 | 0 | 0 | 0
CCOC(=O)COc1ccccc1C(=O)c1cnn(-c2ccccc2)c1 | - | - | 0 | - | - | -
CCOC(=O)CSC1=NC(=O)/C(=C\c2ccc(OC(C)=O)cc2)S1 | 0 | 0 | 0 | 0 | 53 | 0
CCSc1ccc(NC(=O)c2cccnc2)cc1 | 0 | 0 | 0 | 0 | 0 | 0
CCOc1ccc2nc(NC(=O)Nc3ccccc3)sc2c1 | 0 | 0 | 77.9 | 0 | 0 | 0

Screening data from PubChem BioAssay.
